≈ marks a conversion by molar mass, not a printed value.
What was measured:
Staphylococcus aureus [1] = experiment: Antimicrobial activity against Staphylococcus aureus ATCC 29213 after 16 to 18 hrs by agar dilution method; type: functional
Streptococcus pneumoniae = experiment: Antimicrobial activity against sStreptococcus pneumoniae after 16 to 18 hrs by agar dilution method; type: functional
Staphylococcus aureus [2] = experiment: Antimicrobial activity against methicillin-resistant Staphylococcus aureus after 16 to 18 hrs by agar dilution method; type: functional
Enterococcus faecalis = experiment: Antimicrobial activity against Enterococcus faecalis after 16 to 18 hrs by agar dilution method; type: functional
Staphylococcus aureus [3] = experiment: Antimicrobial activity against methicillin-susceptible Staphylococcus aureus after 16 to 18 hrs by agar dilution method; type: functional
Staphylococcus aureus [4] = experiment: Antimicrobial activity against methicillin-resistant Staphylococcus aureus 05-2 infected in po dosed KunMing SPF mouse; type: functional
In short: (§1)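 Mice given a lethal systemic infection by intraperitoneal injection of the MLD inoculum of MRSA 05-2. Compound dosed orally or by i.v. injection in 0.9% NaCl immediately and 4 h post-infection. ED50 (dose curing 50% of infected mice) calculated by the Bliss method on day 7 post-infection, with 95% confidence ranges.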

Staphylococcus aureus [5] = experiment: Antimicrobial activity against methicillin-resistant Staphylococcus aureus 05-2 infected in iv dosed KunMing SPF mouse; type: functional; in short: as §1
[6] = Oral bioavailability in Sprague-Dawley rat at 10 mg/kg; type: ADME, organism-based; details: in vivo
In short: (§2)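 Single dose given orally (10 or 50 mg/kg) or intravenously (10 mg/kg). Serial 300 µL blood samples were taken from the retrobulbar vein. Plasma was quantified by LC-MS. Parameters came from mean plasma concentration by non-compartmental analysis. F is absolute oral bioavailability, assuming linear pharmacokinetics.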

[7] = Elimination half life in Sprague-Dawley rat at 10 mg/kg, po; type: ADME, organism-based; design: dose 10 mg/kg, route oral; details: in vivo, read-out: beta t1/2 (converted); in short: as §2
[8] = Elimination half life in Sprague-Dawley rat at 10 mg/kg, iv; type: ADME, organism-based; design: dose 10 mg/kg, route intravenous; details: in vivo, read-out: beta t1/2 (converted); in short: as §2
[9] = Tmax in Sprague-Dawley rat at 10 mg/kg, po; type: ADME, organism-based; design: dose 10 mg/kg, route oral; details: in vivo; in short: as §2
[10] = AUC (0 to infinity) in Sprague-Dawley rat at 10 mg/kg, po; type: ADME, organism-based, Plasma; design: time infinity, dose 10 mg/kg, route oral; details: Sprague-Dawley, plasma; in short: as §2
[11] = AUC (0 to infinity) in Sprague-Dawley rat at 50 mg/kg, po; type: ADME, organism-based, Plasma; design: time infinity, dose 50 mg/kg, route oral; details: Sprague-Dawley, plasma; in short: as §2
[12] = Cmax in Sprague-Dawley rat at 10 mg/kg, po; type: ADME, organism-based; design: dose 10 mg/kg, route oral; details: in vivo; in short: as §2
[13] = Tmax in Sprague-Dawley rat at 50 mg/kg, po; type: ADME, organism-based; design: dose 50 mg/kg, route oral; details: in vivo; in short: as §2
[14] = Clearance in Sprague-Dawley rat at 10 mg/kg, iv; type: ADME, organism-based; design: dose 10 mg/kg, route intravenous; details: in vivo; in short: as §2
[15] = Clearance in Sprague-Dawley rat at 50 mg/kg, po; type: ADME, organism-based; design: dose 50 mg/kg, route oral; details: in vivo; in short: as §2
[16] = AUC (0 to infinity) in Sprague-Dawley rat at 10 mg/kg, iv; type: ADME, organism-based; design: time infinity, dose 10 mg/kg, route intravenous; details: plasma; in short: as §2
[17] = Elimination half life in Sprague-Dawley rat at 50 mg/kg, po; type: ADME, organism-based; design: dose 50 mg/kg, route oral; details: in vivo, read-out: beta t1/2 (converted); in short: as §2
[18] = Clearance in Sprague-Dawley rat at 10 mg/kg, po; type: ADME, organism-based; design: dose 10 mg/kg, route oral; details: in vivo; in short: as §2
[19] = Cmax in Sprague-Dawley rat at 50 mg/kg, po; type: ADME, organism-based; design: dose 50 mg/kg, route oral; details: in vivo; in short: as §2

| SMILES | MIC (Staphylococcus aureus [1]) | MIC (Streptococcus pneumoniae) | MIC (Staphylococcus aureus [2]) | MIC (Enterococcus faecalis) | MIC (Staphylococcus aureus [3]) | also measured |
| --- | --- | --- | --- | --- | --- | --- |
| O=C1O[C@@H](Cn2ccnn2)CN1c1ccc(N2CCN(Cc3ccncc3)CC2)c(F)c1 | 0.5 µg/mL (≈ 1.14 µM) | 1 µg/mL (≈ 2.29 µM) | 1 µg/mL (≈ 2.29 µM) | 2 µg/mL (≈ 4.57 µM) | 0.5 µg/mL (≈ 1.14 µM) |  |
| O=C1O[C@@H](Cn2ccnn2)CN1c1ccc(N2CCN(Cc3ccc(Br)s3)CC2)c(F)c1 | 0.06 µg/mL (≈ 0.115 µM) | 0.5 µg/mL (≈ 0.959 µM) | 0.5 µg/mL (≈ 0.959 µM) | 1 µg/mL (≈ 1.92 µM) | 0.06 µg/mL (≈ 0.115 µM) |  |
| O=C1O[C@@H](Cn2ccnn2)CN1c1ccc(N2CCN(Cc3cccnc3)CC2)c(F)c1 | 0.125 µg/mL (≈ 0.286 µM) | 1 µg/mL (≈ 2.29 µM) | 1 µg/mL (≈ 2.29 µM) | 1 µg/mL (≈ 2.29 µM) | 0.125 µg/mL (≈ 0.286 µM) |  |
| O=C1O[C@@H](Cn2ccnn2)CN1c1ccc(N2CCN(Cc3ccco3)CC2)c(F)c1 | 0.06 µg/mL (≈ 0.141 µM) | 0.5 µg/mL (≈ 1.17 µM) | 0.5 µg/mL (≈ 1.17 µM) | 0.5 µg/mL (≈ 1.17 µM) | 0.06 µg/mL (≈ 0.141 µM) | ED50 (Staphylococcus aureus [4]): 12.3 mg/kg; ED50 (Staphylococcus aureus [5]): 12 mg/kg |
| CC(=O)NC[C@H]1CN(c2ccc(N3CCOCC3)c(F)c2)C(=O)O1 [LINEZOLID] | 0.5 µg/mL (≈ 1.48 µM) |  | 1 µg/mL (≈ 2.96 µM) |  | 0.5 µg/mL (≈ 1.48 µM) | ED50 (Staphylococcus aureus [4]): 8.45 mg/kg; ED50 (Staphylococcus aureus [5]): 8.45 mg/kg |
| Cc1ccc(CN2CCN(c3ccc(N4C[C@H](Cn5ccnn5)OC4=O)cc3F)CC2)s1 | 0.125 µg/mL (≈ 0.274 µM) | 2 µg/mL (≈ 4.38 µM) | 4 µg/mL (≈ 8.76 µM) | 4 µg/mL (≈ 8.76 µM) | 0.06 µg/mL (≈ 0.131 µM) |  |
| Nc1ccc(CN2CCN(c3ccc(N4C[C@H](Cn5ccnn5)OC4=O)cc3F)CC2)cc1 | 0.125 µg/mL (≈ 0.277 µM) | 0.5 µg/mL (≈ 1.11 µM) | 0.5 µg/mL (≈ 1.11 µM) | 0.25 µg/mL (≈ 0.554 µM) | 0.06 µg/mL (≈ 0.133 µM) | bioavailability [6]: 43.8%; half-life [7]: 3.4 h; half-life [8]: 3.52 h; Tmax [9]: 0.75 h; AUC(0-inf) [10]: 3100 ng·h/mL; AUC(0-inf) [11]: 18100 ng·h/mL; ED50 (Staphylococcus aureus [4]): 14.5 mg/kg; ED50 (Staphylococcus aureus [5]): 6.73 mg/kg; Cmax [12]: 1200 ng/mL; Tmax [13]: 1 h; clearance [14]: 23.9 mL/min/kg; CL/F [15]: 49 mL/min/kg; AUC(0-inf) [16]: 7080 ng·h/mL; half-life [17]: 4.67 h; CL/F [18]: 54.4 mL/min/kg; Cmax [19]: 2320 ng/mL |
| O=Cc1cccc(CN2CCN(c3ccc(N4C[C@H](Cn5ccnn5)OC4=O)cc3F)CC2)c1 | 0.25 µg/mL (≈ 0.538 µM) | 1 µg/mL (≈ 2.15 µM) | 0.125 µg/mL (≈ 0.269 µM) | 1 µg/mL (≈ 2.15 µM) | 0.5 µg/mL (≈ 1.08 µM) |  |
| O=C1O[C@@H](Cn2ccnn2)CN1c1ccc(N2CCN(Cc3ccc(Cl)o3)CC2)c(F)c1 | 0.125 µg/mL (≈ 0.271 µM) | 1 µg/mL (≈ 2.17 µM) | 1 µg/mL (≈ 2.17 µM) | 2 µg/mL (≈ 4.34 µM) | 0.125 µg/mL (≈ 0.271 µM) |  |
| Nc1cccc(CN2CCN(c3ccc(N4C[C@H](Cn5ccnn5)OC4=O)cc3F)CC2)c1 | 0.25 µg/mL (≈ 0.554 µM) | 0.5 µg/mL (≈ 1.11 µM) | 0.5 µg/mL (≈ 1.11 µM) | 0.5 µg/mL (≈ 1.11 µM) | 0.25 µg/mL (≈ 0.554 µM) |  |
| O=C1O[C@@H](Cn2ccnn2)CN1c1ccc(N2CCN(Cc3ccsc3)CC2)c(F)c1 | 0.06 µg/mL (≈ 0.136 µM) | 0.5 µg/mL (≈ 1.13 µM) | 1 µg/mL (≈ 2.26 µM) | 1 µg/mL (≈ 2.26 µM) | 0.06 µg/mL (≈ 0.136 µM) |  |
| O=C1O[C@@H](Cn2ccnn2)CN1c1ccc(N2CCN(Cc3ccccn3)CC2)c(F)c1 | 0.125 µg/mL (≈ 0.286 µM) | 0.5 µg/mL (≈ 1.14 µM) | 0.5 µg/mL (≈ 1.14 µM) | 0.5 µg/mL (≈ 1.14 µM) | 0.125 µg/mL (≈ 0.286 µM) |  |

— ChEMBL document CHEMBL1151774, “Synthesis and biological evaluation of new N-linked 5-triazolylmethyl oxazolidinones” (Eur J Med Chem, 2008)
